ChEMBL document CHEMBL4689842, “EUbOPEN Chemogenomics Library wave 1” (2021)

Test system: U2OS
Experiment: Multiplex assay against U2OS
Type: toxicity, cell-based
Conditions: human
Summary of the method: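 Tubulin, mitochondrial-mass and membrane-permeability phenotypes are per cents of healthy-nucleus cells. Cells were gated by CellPathfinder machine learning into Hoechst high-intensity objects or normal cells, normal cells into healthy, pyknosed or fragmented nuclei, and pyknosed cells into mitotic or apoptotic. Before that, live cells stained at seeding with Hoechst33342, BioTracker Green Microtubule Cytoskeleton Dye, MitoTracker Red and Annexin V Alexa Fluor 680 were imaged on a CQ1 microscope at 37°C and 5% CO2 after compound addition.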

[1] = 12 h, 1 µM, compound concentration 1 uM, replicate 1
[2] = 12 h, 1 µM, compound concentration 1 uM, replicate 2
[3] = 12 h, 10 µM, compound concentration 10 uM, replicate 1
[4] = 12 h, 10 µM, compound concentration 10 uM, replicate 2
[5] = 24 h, 1 µM, compound concentration 1 uM, replicate 1
[6] = 24 h, 1 µM, compound concentration 1 uM, replicate 2
[7] = 24 h, 10 µM, compound concentration 10 uM, replicate 1
[8] = 24 h, 10 µM, compound concentration 10 uM, replicate 2
[9] = 48 h, 1 µM, compound concentration 1 uM, replicate 1
[10] = 48 h, 1 µM, compound concentration 1 uM, replicate 2
[11] = 48 h, 10 µM, compound concentration 10 uM, replicate 1
[12] = 48 h, 10 µM, compound concentration 10 uM, replicate 2

Structure (SMILES): CCn1c(=O)c(-c2ccc(-c3cncs3)cc2Cl)cc2cnc(Nc3ccc(N4CCN(C)CC4)cc3)nc21
- Population Apoptotic (%) [1]: 57%
- Population Fragmented Nuclei (%) [1]: 11%
- Population Healthy Nuclei (%) [1]: 77%
- Population Hoechst High Intensity Objects (%) [1]: 7%
- Population Membrane Permeable-Phenotype (%) [1]: 11%
- Population Mitochondria Different-Phenotype (%) [1]: 11%
- Population Mitotic Cells (%) [1]: 42%
- Population Normal (%) [1]: 92%
- Population Pyknosed Nuclei (%) [1]: 11%
- Population Tubulin-Different-Phenotype (%) [1]: 7%
- Total Cell Count [1]: 162
- Population Apoptotic (%) [2]: 75%
- Population Fragmented Nuclei (%) [2]: 9%
- Population Healthy Nuclei (%) [2]: 78%
- Population Membrane Permeable-Phenotype (%) [2]: 3%
- Population Mitochondria Different-Phenotype (%) [2]: 17%
- Population Mitotic Cells (%) [2]: 25%
- Population Tubulin-Different-Phenotype (%) [2]: 19%
- Total Cell Count [2]: 76
- Population Apoptotic (%) [3]: 84%
- Population Fragmented Nuclei (%) [3]: 40%
- Population Healthy Nuclei (%) [3]: 5%
- Population Hoechst High Intensity Objects (%) [3]: 77%
- Population Membrane Permeable-Phenotype (%) [3]: 38%
- Population Mitochondria Different-Phenotype (%) [3]: 53%
- Population Mitotic Cells (%) [3]: 15%
- Population Normal (%) [3]: 22%
- Population Pyknosed Nuclei (%) [3]: 54%
- Population Tubulin-Different-Phenotype (%) [3]: 84%
- Total Cell Count [3]: 177
- Population Apoptotic (%) [4]: 11%
- Population Fragmented Nuclei (%) [4]: 8%
- Population Healthy Nuclei (%) [4]: 79%
- Population Hoechst High Intensity Objects (%) [4]: 4%
- Population Membrane Permeable-Phenotype (%) [4]: 5%
- Population Mitochondria Different-Phenotype (%) [4]: 29%
- Population Mitotic Cells (%) [4]: 88%
- Population Normal (%) [4]: 96%
- Population Pyknosed Nuclei (%) [4]: 12%
- Population Tubulin-Different-Phenotype (%) [4]: 15%
- Total Cell Count [4]: 77
- Population Apoptotic (%) [5]: 38%
- Population Fragmented Nuclei (%) [5]: 10%
- Population Healthy Nuclei (%) [5]: 78%
- Population Hoechst High Intensity Objects (%) [5]: 4%
- Population Membrane Permeable-Phenotype (%) [5]: 6%
- Population Mitochondria Different-Phenotype (%) [5]: 6%
- Population Mitotic Cells (%) [5]: 61%
- Population Normal (%) [5]: 95%
- Population Pyknosed Nuclei (%) [5]: 10%
- Population Tubulin-Different-Phenotype (%) [5]: 7%
- Total Cell Count [5]: 161
- Population Apoptotic (%) [6]: 46%
- Population Fragmented Nuclei (%) [6]: 15%
- Population Healthy Nuclei (%) [6]: 68%
- Population Membrane Permeable-Phenotype (%) [6]: 1%
- Population Mitochondria Different-Phenotype (%) [6]: 5%
- Population Mitotic Cells (%) [6]: 53%
- Population Pyknosed Nuclei (%) [6]: 16%
- Population Tubulin-Different-Phenotype (%) [6]: 20%
- Total Cell Count [6]: 74
- Population Apoptotic (%) [7]: 97%
- Population Fragmented Nuclei (%) [7]: 30%
- Population Healthy Nuclei (%) [7]: 0%
- Population Hoechst High Intensity Objects (%) [7]: 78%
- Population Membrane Permeable-Phenotype (%) [7]: 100%
- Population Mitochondria Different-Phenotype (%) [7]: 100%
- Population Mitotic Cells (%) [7]: 2%
- Population Normal (%) [7]: 21%
- Population Pyknosed Nuclei (%) [7]: 69%
- Population Tubulin-Different-Phenotype (%) [7]: 100%
- Total Cell Count [7]: 212
- Population Apoptotic (%) [8]: 27%
- Population Fragmented Nuclei (%) [8]: 14%
- Population Healthy Nuclei (%) [8]: 71%
- Population Hoechst High Intensity Objects (%) [8]: 3%
- Population Membrane Permeable-Phenotype (%) [8]: 7%
- Population Mitochondria Different-Phenotype (%) [8]: 23%
- Population Mitotic Cells (%) [8]: 72%
- Population Normal (%) [8]: 96%
- Population Pyknosed Nuclei (%) [8]: 14%
- Population Tubulin-Different-Phenotype (%) [8]: 8%
- Total Cell Count [8]: 83
- Population Apoptotic (%) [9]: 60%
- Population Fragmented Nuclei (%) [9]: 6%
- Population Healthy Nuclei (%) [9]: 85%
- Population Hoechst High Intensity Objects (%) [9]: 3%
- Population Membrane Permeable-Phenotype (%) [9]: 3%
- Population Mitochondria Different-Phenotype (%) [9]: 9%
- Population Mitotic Cells (%) [9]: 40%
- Population Normal (%) [9]: 96%
- Population Pyknosed Nuclei (%) [9]: 8%
- Population Tubulin-Different-Phenotype (%) [9]: 9%
- Total Cell Count [9]: 186
- Population Apoptotic (%) [10]: 50%
- Population Fragmented Nuclei (%) [10]: 8%
- Population Healthy Nuclei (%) [10]: 79%
- Population Hoechst High Intensity Objects (%) [10]: 8%
- Population Membrane Permeable-Phenotype (%) [10]: 7%
- Population Mitochondria Different-Phenotype (%) [10]: 20%
- Population Mitotic Cells (%) [10]: 50%
- Population Normal (%) [10]: 92%
- Population Pyknosed Nuclei (%) [10]: 12%
- Population Tubulin-Different-Phenotype (%) [10]: 23%
- Total Cell Count [10]: 105
- Population Apoptotic (%) [11]: 93%
- Population Fragmented Nuclei (%) [11]: 31%
- Population Healthy Nuclei (%) [11]: 0%
- Population Hoechst High Intensity Objects (%) [11]: 80%
- Population Membrane Permeable-Phenotype (%) [11]: 25%
- Population Mitochondria Different-Phenotype (%) [11]: 25%
- Population Mitotic Cells (%) [11]: 6%
- Population Normal (%) [11]: 19%
- Population Pyknosed Nuclei (%) [11]: 67%
- Population Tubulin-Different-Phenotype (%) [11]: 50%
- Total Cell Count [11]: 321
- Population Apoptotic (%) [12]: 57%
- Population Fragmented Nuclei (%) [12]: 16%
- Population Healthy Nuclei (%) [12]: 70%
- Population Hoechst High Intensity Objects (%) [12]: 3%
- Population Membrane Permeable-Phenotype (%) [12]: 16%
- Population Mitochondria Different-Phenotype (%) [12]: 24%
- Population Mitotic Cells (%) [12]: 42%
- Population Normal (%) [12]: 96%
- Population Pyknosed Nuclei (%) [12]: 13%
- Population Tubulin-Different-Phenotype (%) [12]: 18%
- Total Cell Count [12]: 125

Structure (SMILES): CCN1CCN(Cc2ccc(Nc3ncc(F)c(-c4cc(F)c5nc(C)n(C(C)C)c5c4)n3)nc2)CC1.CS(=O)(=O)O
- Population Apoptotic (%) [1]: 46%
- Population Fragmented Nuclei (%) [1]: 18%
- Population Healthy Nuclei (%) [1]: 63%
- Population Hoechst High Intensity Objects (%) [1]: 8%
- Population Membrane Permeable-Phenotype (%) [1]: 4%
- Population Mitochondria Different-Phenotype (%) [1]: 92%
- Population Mitotic Cells (%) [1]: 53%
- Population Normal (%) [1]: 91%
- Population Pyknosed Nuclei (%) [1]: 17%
- Population Tubulin-Different-Phenotype (%) [1]: 91%
- Total Cell Count [1]: 160
- Population Apoptotic (%) [2]: 40%
- Population Fragmented Nuclei (%) [2]: 17%
- Population Healthy Nuclei (%) [2]: 67%
- Population Hoechst High Intensity Objects (%) [2]: 6%
- Population Membrane Permeable-Phenotype (%) [2]: 8%
- Population Mitochondria Different-Phenotype (%) [2]: 91%
- Population Mitotic Cells (%) [2]: 60%
- Population Normal (%) [2]: 93%
- Population Pyknosed Nuclei (%) [2]: 14%
- Population Tubulin-Different-Phenotype (%) [2]: 97%
- Total Cell Count [2]: 73
- Population Apoptotic (%) [3]: 82%
- Population Fragmented Nuclei (%) [3]: 35%
- Population Healthy Nuclei (%) [3]: 29%
- Population Hoechst High Intensity Objects (%) [3]: 5%
- Population Membrane Permeable-Phenotype (%) [3]: 66%
- Population Mitochondria Different-Phenotype (%) [3]: 100%
- Population Mitotic Cells (%) [3]: 18%
- Population Normal (%) [3]: 94%
- Population Pyknosed Nuclei (%) [3]: 35%
- Total Cell Count [3]: 151
- Population Apoptotic (%) [4]: 83%
- Population Fragmented Nuclei (%) [4]: 32%
- Population Healthy Nuclei (%) [4]: 22%
- Population Hoechst High Intensity Objects (%) [4]: 9%
- Population Membrane Permeable-Phenotype (%) [4]: 88%
- Population Mitochondria Different-Phenotype (%) [4]: 94%
- Population Mitotic Cells (%) [4]: 16%
- Population Normal (%) [4]: 90%
- Population Pyknosed Nuclei (%) [4]: 45%
- Population Tubulin-Different-Phenotype (%) [4]: 100%
- Total Cell Count [4]: 88
- Population Apoptotic (%) [5]: 53%
- Population Fragmented Nuclei (%) [5]: 19%
- Population Healthy Nuclei (%) [5]: 59%
- Population Hoechst High Intensity Objects (%) [5]: 8%
- Population Membrane Permeable-Phenotype (%) [5]: 10%
- Population Mitochondria Different-Phenotype (%) [5]: 91%
- Population Mitotic Cells (%) [5]: 46%
- Population Normal (%) [5]: 91%
- Population Pyknosed Nuclei (%) [5]: 20%
- Population Tubulin-Different-Phenotype (%) [5]: 89%
- Total Cell Count [5]: 171
- Population Apoptotic (%) [6]: 58%
- Population Fragmented Nuclei (%) [6]: 20%
- Population Healthy Nuclei (%) [6]: 61%
- Population Hoechst High Intensity Objects (%) [6]: 10%
- Population Membrane Permeable-Phenotype (%) [6]: 21%
- Population Mitochondria Different-Phenotype (%) [6]: 85%
- Population Mitotic Cells (%) [6]: 41%
- Population Normal (%) [6]: 89%
- Population Pyknosed Nuclei (%) [6]: 17%
- Population Tubulin-Different-Phenotype (%) [6]: 87%
- Total Cell Count [6]: 75
- Population Apoptotic (%) [7]: 96%
- Population Fragmented Nuclei (%) [7]: 41%
- Population Healthy Nuclei (%) [7]: 8%
- Population Hoechst High Intensity Objects (%) [7]: 8%
- Population Membrane Permeable-Phenotype (%) [7]: 72%
- Population Mitochondria Different-Phenotype (%) [7]: 90%
- Population Mitotic Cells (%) [7]: 3%
- Population Normal (%) [7]: 91%
- Population Pyknosed Nuclei (%) [7]: 49%
- Population Tubulin-Different-Phenotype (%) [7]: 90%
- Total Cell Count [7]: 135
- Population Apoptotic (%) [8]: 97%
- Population Fragmented Nuclei (%) [8]: 27%
- Population Healthy Nuclei (%) [8]: 13%
- Population Hoechst High Intensity Objects (%) [8]: 20%
- Population Membrane Permeable-Phenotype (%) [8]: 100%
- Population Mitochondria Different-Phenotype (%) [8]: 87%
- Population Mitotic Cells (%) [8]: 2%
- Population Normal (%) [8]: 79%
- Population Pyknosed Nuclei (%) [8]: 59%
- Population Tubulin-Different-Phenotype (%) [8]: 100%
- Total Cell Count [8]: 74
- Population Apoptotic (%) [9]: 55%
- Population Fragmented Nuclei (%) [9]: 26%
- Population Membrane Permeable-Phenotype (%) [9]: 18%
- Population Mitochondria Different-Phenotype (%) [9]: 82%
- Population Mitotic Cells (%) [9]: 44%
- Population Pyknosed Nuclei (%) [9]: 21%
- Population Tubulin-Different-Phenotype (%) [9]: 79%
- Total Cell Count [9]: 215
- Population Apoptotic (%) [10]: 64%
- Population Fragmented Nuclei (%) [10]: 25%
- Population Healthy Nuclei (%) [10]: 51%
- Population Hoechst High Intensity Objects (%) [10]: 8%
- Population Membrane Permeable-Phenotype (%) [10]: 31%
- Population Mitochondria Different-Phenotype (%) [10]: 71%
- Population Mitotic Cells (%) [10]: 35%
- Population Normal (%) [10]: 91%
- Population Pyknosed Nuclei (%) [10]: 22%
- Population Tubulin-Different-Phenotype (%) [10]: 84%
- Total Cell Count [10]: 81
- Population Apoptotic (%) [11]: 98%
- Population Fragmented Nuclei (%) [11]: 43%
- Population Healthy Nuclei (%) [11]: 2%
- Population Hoechst High Intensity Objects (%) [11]: 15%
- Population Membrane Permeable-Phenotype (%) [11]: 100%
- Population Mitochondria Different-Phenotype (%) [11]: 100%
- Population Mitotic Cells (%) [11]: 1%
- Population Normal (%) [11]: 84%
- Population Pyknosed Nuclei (%) [11]: 53%
- Population Tubulin-Different-Phenotype (%) [11]: 100%
- Total Cell Count [11]: 137
- Population Apoptotic (%) [12]: 100%
- Population Fragmented Nuclei (%) [12]: 17%
- Population Healthy Nuclei (%) [12]: 45%
- Population Hoechst High Intensity Objects (%) [12]: 34%
- Population Mitochondria Different-Phenotype (%) [12]: 95%
- Population Mitotic Cells (%) [12]: 0%
- Population Normal (%) [12]: 65%
- Population Pyknosed Nuclei (%) [12]: 36%
- Population Tubulin-Different-Phenotype (%) [12]: 95%
- Total Cell Count [12]: 70
